Measured values: ChEMBL document CHEMBL1126595, “Studies directed toward the design of orally active renin inhibitors. 2. Development of the efficacious, bioavailable renin inhibitor (2S)-2-benzyl-3- [[(1-methylpiperazin-4-yl)sulfonyl]propionyl]-3-thiazol-4-yl-L-alanine amide of (2S,3R,4S)-2-amino-1-cyclohexyl-3,4-dihydroxy-6-methylheptane …” (J Med Chem, 1993)
≈ marks a conversion by molar mass, not a printed value.

Legend:
[1] = Integrated area under the plasma drug level-time curve was determined in systemic circulation after intraduodenal dose of 10 mg/kg in ferret; format: ADME, organism-based, Mustela putorius furo; parameters: dose 10 mg/kg, route intraduodenal
How it was run: (§1)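 Intraduodenal 10 mg/kg to anesthetized rats or ferrets. Compound dissolved in ethanol with 110 mol % HCl, then diluted in aqueous hydroxypropyl methylcellulose to 25% ethanol (10 mg/mL). Plasma sampled id rat 15, 30, 60, 120 min; id ferret 5, 15, 30, 60, 120, 180 min. Drug measured by renin inhibition assay or HPLC. AUC in ng h/mL. Bioavailability is relative to iv 1.0 mg/kg (rat) or 0.3 mg/kg (ferret).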

[2] = Integrated area under the plasma drug level-time curve was determined in systemic circulation after intraduodenal dose of 10 mg/kg in rat; format: ADME, organism-based; parameters: dose 10 mg/kg, route intraduodenal; how it was run: as §1
[3] = Peak concentration was determined in systemic circulation after intraduodenal dose of 10 mg/kg in ferret; format: ADME, organism-based, Mustela putorius furo; parameters: dose 10 mg/kg, route intraduodenal; details: in vivo, read-out: Activity; how it was run: as §1
[4] = Peak concentration was determined in systemic circulation after intraduodenal dose of 10 mg/kg in rat; format: ADME, organism-based; parameters: dose 10 mg/kg, route intraduodenal; details: in vivo, read-out: Activity; how it was run: as §1
[5] = Bioavailability in ferret (dose 10 mg/kg i.d.); format: ADME, organism-based, Mustela putorius furo; details: in vivo; how it was run: as §1
[6] = Bioavailability in rat (dose 10 mg/kg i.d.); format: ADME, organism-based; details: in vivo; how it was run: as §1
[7] = Bioavailability in the portal circulation after 10 minutes was determined after intraduodenal dose of 10 mg/kg in rat by HPLC method; format: ADME, organism-based; details: plasma (portal circulation), read-out: Plasma level
How it was run: (§2)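 Screening model in anesthetized rats given 10 mg/kg intraduodenally. Formulation was ethanol stock with 110 mol % HCl, diluted with aqueous hydroxypropyl methylcellulose to 25% ethanol. Systemic and portal blood drawn at 10 and 30 min in the same animals. Drug level (ng/mL) measured by HPLC or renin inhibition assay. Mean ± SEM, n = 3 unless noted.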

[8] = Bioavailability in the portal circulation after 30 minutes was determined after intraduodenal dose of 10 mg/kg in rat by HPLC method; format: ADME, organism-based; details: plasma (portal circulation), read-out: Plasma level; how it was run: as §2
[9] = Bioavailability in the systemic circulation after 10 minutes was determined after intraduodenal dose of 10 mg/kg in rat by HPLC method; format: ADME, organism-based; details: plasma (systemic circulation), read-out: Plasma level; how it was run: as §2
[10] = Bioavailability in the systemic circulation after 30 minutes was determined after intraduodenal dose of 10 mg/kg in rat by HPLC method; format: ADME, organism-based; details: plasma (systemic circulation), read-out: Plasma level; how it was run: as §2
[11] = Partition coefficient in the octanol/water phase at pH 7.4; format: physicochemical
How it was run: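 log P measured by octanol/water partition at pH 7.4.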

Renin = biological target: T1, Renin (Homo sapiens, UniProt P00797); experiment: Inhibitory concentration against human plasma renin at pH 7.4; format: cell-free
T1 sequence (P00797 whole entry): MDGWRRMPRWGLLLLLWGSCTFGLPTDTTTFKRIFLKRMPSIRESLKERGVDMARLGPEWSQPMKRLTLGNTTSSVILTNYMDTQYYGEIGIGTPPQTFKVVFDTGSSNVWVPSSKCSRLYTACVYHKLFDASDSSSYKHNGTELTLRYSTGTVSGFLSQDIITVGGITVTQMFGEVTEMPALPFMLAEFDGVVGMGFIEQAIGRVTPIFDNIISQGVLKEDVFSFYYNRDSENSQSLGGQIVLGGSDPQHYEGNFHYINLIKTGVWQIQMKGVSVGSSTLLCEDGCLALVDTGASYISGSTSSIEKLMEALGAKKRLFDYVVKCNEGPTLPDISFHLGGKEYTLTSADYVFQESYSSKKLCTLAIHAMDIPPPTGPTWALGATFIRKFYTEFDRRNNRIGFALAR

[12] = Solubility at pH 7.4; format: physicochemical; details: buffer
[13] = Bioavailability in the portal circulation after 30 minutes was determined after intraduodenal dose of 10 mg/kg in rat by renin inhibition assay; format: ADME, organism-based; details: plasma (portal circulation), read-out: Plasma level; how it was run: as §2
[14] = Bioavailability in the portal circulation after 10 minutes was determined after intraduodenal dose of 10 mg/kg in rat by renin inhibition assay; format: ADME, organism-based; details: plasma (portal circulation), read-out: Plasma level; how it was run: as §2
[15] = Bioavailability in the systemic circulation after 10 minutes was determined after intraduodenal dose of 10 mg/kg in rat by renin inhibition assay; format: ADME, organism-based; details: plasma (systemic circulation), read-out: Plasma level; how it was run: as §2
[16] = Bioavailability in the systemic circulation after 30 minutes was determined after intraduodenal dose of 10 mg/kg in rat by renin inhibition assay; format: ADME, organism-based; details: plasma (systemic circulation), read-out: Plasma level; how it was run: as §2
[17] = Integrated area under the plasma drug level-time curve was determined in portal circulation after intraduodenal dose of 10 mg/kg in monkey; format: ADME, organism-based; parameters: dose 10 mg/kg, route intraduodenal; details: simiiformes
How it was run: (§3)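 Anesthetized, salt-depleted cynomolgus monkeys dosed intraduodenally at 10 mg/kg in HCl salt/ethanol–hydroxypropyl methylcellulose vehicle (25% ethanol). Systemic and portal plasma drug levels measured by renin inhibition assay. AUC in ng h/mL. Bioavailability compared against an iv dose of 0.3 mg/kg or 1.0 mg/kg, the latter taken from earlier work. Mean ± SEM.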

[18] = Integrated area under the plasma drug level-time curve was determined in systemic circulation after intraduodenal dose of 10 mg/kg in monkey; format: ADME, organism-based; parameters: dose 10 mg/kg, route intraduodenal; details: simiiformes; how it was run: as §3
[19] = Bioavailability was determined after intraduodenal dose of 10 mg/kg in monkey (compared to 1 mg/kg intravenous dose); format: ADME, organism-based; details: simiiformes, in vivo, read-out: Bioavailabiility; how it was run: as §3
[20] = Hypotension peak is percentage change from predose baseline pressure observed after intraduodenal dose of 10 mg/kg in monkey; format: ADME, organism-based; parameters: dose 10 mg/kg, route intraduodenal; details: simiiformes, in vivo, other
How it was run: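 Anesthetized, salt-depleted cynomolgus monkeys given 10 mg/kg intraduodenally. Mean arterial pressure followed for up to 5 h. Peak fall expressed as % change from predose baseline. Difference from baseline significant if P < 0.05. Mean ± SEM.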

[21] = Peak concentration was determined in portal circulation after intraduodenal dose of 10 mg/kg in monkey; format: ADME, organism-based; parameters: dose 10 mg/kg, route intraduodenal; details: simiiformes, in vivo, read-out: Activity; how it was run: as §3
[22] = Peak concentration was determined in systemic circulation after intraduodenal dose of 10 mg/kg in monkey; format: ADME, organism-based; parameters: dose 10 mg/kg, route intraduodenal; details: simiiformes, in vivo, read-out: Activity; how it was run: as §3
[23] = Bioavailability in the systemic circulation after 10 minutes was determined after intraduodenal dose of 15 mg/kg in rat by renin inhibition assay; format: ADME, organism-based; details: plasma (systemic circulation), read-out: Plasma level

Structure (SMILES)	concentration at 10 min [7]	concentration at 0.5 h [8]	concentration at 10 min [9]	concentration at 0.5 h [10]	logD [11]	IC50 (Renin)	solubility [12]	concentration at 0.5 h [16]	further results
CC(C)C[C@H](O)[C@H](O)[C@H](CC1CCCCC1)NC(=O)[C@H](Cc1cscn1)NC(=O)[C@H](Cc1ccccc1)CS(=O)(=O)C1CN(C)C1	1.8 µg/mL	1.9 µg/mL	0.51 µg/mL	0.55 µg/mL	3.89	3.9 nM	–	–	AUC [1]: 2 µg·h/mL; AUC [2]: 1.3 µg·h/mL; Cmax [3]: 0.79 µg/mL; Cmax [4]: 0.85 µg/mL; bioavailability [5]: 80%; bioavailability [6]: 80%
CC(C)C[C@H](O)[C@H](O)[C@H](CC1CCCCC1)NC(=O)[C@H](Cc1cscn1)NC(=O)[C@@H](CC(=O)N(C)CCn1ccnc1)Cc1ccccc1	0.4 µg/mL	0.81 µg/mL	0.057 µg/mL	0.19 µg/mL	4.01	1.3 nM	0.12 mg/mL (≈ 173 µM)	–	–
CC(C)C[C@H](O)[C@H](O)[C@H](CC1CCCCC1)NC(=O)[C@H](Cc1cscn1)NC(=O)[C@@H](CC(=O)N(C)CCN(C)C)Cc1ccccc1	–	–	–	–	3.11	9.4 nM	–	0.45 µg/mL	concentration at 0.5 h [13]: 0.78 µg/mL; concentration at 10 min [14]: 1.6 µg/mL; concentration at 10 min [15]: 0.6 µg/mL
COCCOCOCCN(C)C(=O)C[C@@H](Cc1ccccc1)C(=O)N[C@@H](Cc1cscn1)C(=O)N[C@@H](CC1CCCCC1)[C@@H](O)[C@@H](O)CC(C)C	–	–	–	–	> 4.6	1.6 nM	0.18 mg/mL (≈ 246 µM)	0.57 µg/mL	concentration at 0.5 h [13]: 3.1 µg/mL; concentration at 10 min [14]: 3.1 µg/mL; concentration at 10 min [15]: 0.3 µg/mL
CC(C)C[C@H](O)[C@H](O)[C@H](CC1CCCCC1)NC(=O)[C@H](Cc1cscn1)NC(=O)[C@@H](CC(=O)N(C)CCN1CCOCC1)Cc1ccccc1	–	–	–	–	4.15	4.1 nM	–	0.57 µg/mL	AUC [1]: 1.2 µg·h/mL; Cmax [3]: 0.86 µg/mL; bioavailability [5]: 85%
COCCOCOCCN(C)C(=O)C[C@@H](Cc1ccccc1)C(=O)N[C@@H](Cc1c[nH]cn1)C(=O)N[C@@H](CC1CCCCC1)[C@@H](O)[C@@H](O)CC(C)C	1.9 µg/mL	0.37 µg/mL	0.068 µg/mL	0.05 µg/mL	–	0.8 nM	0.18 mg/mL (≈ 251 µM)	–	–
CC(C)C[C@H](O)[C@H](O)[C@H](CC1CCCCC1)NC(=O)[C@H](Cc1cscn1)NC(=O)[C@@H](CC(=O)NCCc1ccccn1)Cc1ccccc1	–	–	–	–	–	37 nM	–	–	–
CC(C)C[C@H](O)[C@H](O)[C@H](CC1CCCCC1)NC(=O)[C@H](Cc1cscn1)NC(=O)[C@H](Cc1ccccc1)CS(=O)(=O)C(C)(C)C	–	–	–	–	> 4.2	–	–	0.029 µg/mL	concentration at 0.5 h [13]: 0.5 µg/mL; concentration at 10 min [14]: 0.83 µg/mL; concentration at 10 min [15]: 0.022 µg/mL
CC(C)C[C@H](O)[C@H](O)[C@H](CC1CCCCC1)NC(=O)[C@H](Cc1cscn1)NC(=O)[C@@H](CC(=O)N(C)CCc1c[nH]c2ccccc12)Cc1ccccc1	–	–	–	–	–	33 nM	–	–	–
CC(C)C[C@H](O)[C@H](O)[C@H](CC1CCCCC1)NC(=O)[C@H](Cn1cccn1)NC(=O)[C@@H](CC(=O)N(C)CCc1ccccn1)Cc1ccccc1	2.2 µg/mL	4.5 µg/mL	0.22 µg/mL	0.3 µg/mL	> 4.2	1.6 nM	0.014 mg/mL (≈ 20.3 µM)	–	AUC [1]: 0.87 µg·h/mL; AUC [2]: 0.76 µg·h/mL; Cmax [3]: 0.4 µg/mL; Cmax [4]: 0.46 µg/mL; bioavailability [5]: 35%; bioavailability [6]: 20%
CC(C)C[C@H](O)[C@H](O)[C@H](CC1CCCCC1)NC(=O)[C@H](Cc1cscn1)NC(=O)[C@H](Cc1ccccc1)CS(=O)(=O)N(C)CCc1ccccn1	–	–	–	–	> 4.5	1.8 nM	–	–	–
CC(C)C[C@H](O)[C@H](O)[C@H](CC1CCCCC1)NC(=O)[C@H](Cc1cscn1)NC(=O)[C@@H](CC(=O)N(C)CCn1cccn1)Cc1ccccc1	1.9 µg/mL	2.3 µg/mL	0.14 µg/mL	0.23 µg/mL	> 4.2	0.72 nM	0.044 mg/mL (≈ 63.3 µM)	–	–
COCCN(C)C(=O)C[C@@H](Cc1ccccc1)C(=O)N[C@@H](Cc1cscn1)C(=O)N[C@@H](CC1CCCCC1)[C@@H](O)[C@@H](O)CC(C)C	0.93 µg/mL	0.6 µg/mL	0.033 µg/mL	0.033 µg/mL	–	4.1 nM	–	–	–
CC(C)C[C@H](O)[C@H](O)[C@H](CC1CCCCC1)NC(=O)[C@H](Cc1cscn1)NC(=O)[C@@H](CC(=O)N(C)CCN1CCN(C)CC1)Cc1ccccc1	–	–	–	–	3.58	8.5 nM	–	0.074 µg/mL	concentration at 0.5 h [13]: 0.59 µg/mL; concentration at 10 min [14]: 0.58 µg/mL; concentration at 10 min [15]: 0.08 µg/mL
CC(C)C[C@H](O)[C@H](O)[C@H](CC1CCCCC1)NC(=O)[C@H](Cn1ccnc1)NC(=O)[C@@H](CC(=O)N(C)CCc1ccccn1)Cc1ccccc1	–	–	–	–	–	14 nM	–	–	–
CC(C)C[C@H](O)[C@H](O)[C@H](CC1CCCCC1)NC(=O)[C@H](Cc1cscn1)NC(=O)[C@@H](CC(=O)N(C)CCc1ccncc1)Cc1ccccc1	–	–	–	0.19 µg/mL	> 4.2	3 nM	0.012 mg/mL (≈ 17 µM)	–	–
CC(C)C[C@H](O)[C@H](O)[C@H](CC1CCCCC1)NC(=O)[C@H](Cc1cscn1)NC(=O)[C@H](Cc1ccccc1)CS(=O)(=O)N1CCN(C)CC1 [ZANKIREN]	–	–	–	–	4.57	–	–	0.44 µg/mL	AUC [17]: 3.8 µg·h/mL; AUC [1]: 1.5 µg·h/mL; AUC [18]: 0.34 µg·h/mL; AUC [2]: 0.62 µg·h/mL; bioavailability [19]: 5.1%; Change [20]: 37%; Cmax [21]: 2.4 µg/mL; Cmax [3]: 0.94 µg/mL; Cmax [22]: 0.13 µg/mL; Cmax [4]: 0.47 µg/mL; bioavailability [5]: 82%; bioavailability [6]: 23%; concentration at 10 min [23]: 0.28 µg/mL
